Test [1] concerns Mus musculus. Nature of the test: Percent increase in life span of mice bearing L1210 ascites cells compared to control (in vivo). In kind it is functional. The procedure, abridged:
(§1)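 BDF1 female mice (18-20 g), groups of six, implanted ip with 10^5 L1210 ascites cells. On day 1 (24 h later), a single ip injection of test agent at 200 mg/kg, alone or with cyclophosphamide at 100 mg/kg, as a solution or suspension in 5% Tween 80 in normal saline, pH 4. Acetals were heated at 80 °C for 2 h just before injection. Vehicle-only controls were run. Deaths were recorded daily. %ILS = (mean treated life span − mean control)/mean control × 100, with survivors capped at 30 days. Survival was scored as the percent of each group alive 50 days after day 1.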

Test [2] deals with Mus musculus. In words: Percent animals surviving 50 days from day 1 (in vivo). Type of test: functional. The procedure, abridged: as §1

Take `CCOP(=O)(CCC=O)c1ccccc1` (stereo not given): the ILC in the test with Mus musculus [1] is reported as 175%. Moreover, the Cures in the test with Mus musculus [2] is 83%.

Take `CCOC(CCP(=O)(OCC)OCC)OCC`: the ILC with Mus musculus [1] is given as 204%. This molecule returned a Cures in the test on Mus musculus [2] of 83%.

`Cc1ncc(CO)c(C=O)c1O` [PYRIDOXAL] registered an ILC in the test with Mus musculus [1] of 164%. The Cures in the test on Mus musculus [2] amounted to 33%.

For the molecule `CCOC(CCP(=O)(OCC)c1ccccc1)OCC` (stereo not given), the ILC in the test on Mus musculus [1] is listed as 166%. The same molecule gave a Cures in the test on Mus musculus [2] of 50%.

`CCOP(=O)(CC=O)OCC`: in the test with Mus musculus [1], the ILC is reported as 180%. Further, the Cures in the test with Mus musculus [2] stood at 67%.

These data come from ChEMBL document CHEMBL1121408, “Cyclophosphamide potentiation and aldehyde oxidase inhibition by phosphorylated aldehydes and acetals” (J Med Chem, 1980).
